The values that follow come from ChEMBL document CHEMBL1142087 (Antimicrob Agents Chemother, 2007).

SMILES strings stand for the structures. Active and inactive are the calls of the source. The calls are words filed in the database; no cut-off is given here.

Assay [1] has as its system Mus musculus. In words: Inhibition of increase in lung weight of BALB/c mouse infected with influenza A virus (A/duck/Minnesota/1525/1981 (H5N1)) at 33 mg/kg/day, po qid for 5 days administered 1 hr after infection measured on day 6 relative to carboxymethyl cellulose. Type of assay: functional.
Assay [2] deals with Mus musculus. In words: Lowering of arterial oxygen saturation decline in BALB/c mouse infected with influenza A virus (A/duck/Minnesota/1525/1981 (H5N1)) at 3 mg/kg/day, po once daily for 5 days administered 1 hr after infection measured on day 11 relative to carboxymethyl cellulose. Type of assay: functional.
Assay [3] concerns Mus musculus. As to the kind of experiment: Effect on survival of BALB/c mouse infected with influenza A virus (A/duck/Minnesota/1525/1981 (H5N1)) at 300 mg/kg/day, po qid for 5 days administered 84 hrs after infection relative to carboxymethyl cellulose. It is filed as functional, organism-based.
The test system of assay [4] is Mus musculus. In words: Effect on survival in BALB/c mouse infected with influenza A virus (A/duck/Minnesota/1525/1981 (H5N1)) at 300 mg/kg/day, po administered 12 hrs after infection relative to carboxymethyl cellulose. It is filed as functional, organism-based.
The subject of assay [5] is Mus musculus. As to the kind of experiment: Lowering of arterial oxygen saturation decline in BALB/c mouse infected with influenza A virus (A/duck/Minnesota/1525/1981 (H5N1)) at 300 mg/kg/day, po qid for 5 days administered 84 hrs after infection measured on day 11 relative to carboxymethyl cellulose. It is filed as functional.
Assay [6] deals with Mus musculus. As to the kind of experiment: Lowering of arterial oxygen saturation decline in BALB/c mouse infected with influenza A virus (A/duck/Minnesota/1525/1981 (H5N1)) at 300 mg/kg/day, po once daily for 5 days administered 1 hr after infection measured on day 11 relative to carboxymethyl cellulose. It is filed as functional.
The test system of assay [7] is Mus musculus. In words: Effect on survival of BALB/c mouse infected with influenza A virus (A/duck/Minnesota/1525/1981 (H5N1)) at 33 mg/kg/day, po qid for 5 days administered 1 hr after infection relative to carboxymethyl cellulose. It is filed as functional, organism-based.
The test system of assay [8] is Influenza A virus. In words: Inhibition of Influenza A virus (A/gull/Pennsylvania/4175/83 (H5N1)) replication in MDCK cells by virus yield reduction assay. Type of assay: functional.
In assay [9] the test system is Mus musculus. As to the kind of experiment: Lowering of arterial oxygen saturation decline in BALB/c mouse infected with influenza A virus (A/duck/Minnesota/1525/1981 (H5N1)) at 300 mg/kg/day, po qid for 5 days administered 24 hrs after infection measured on day 11 relative to carboxymethyl cellulose. It is filed as functional.
In assay [10] the test system is Mus musculus. As to the kind of experiment: Lowering of Arterial oxygen saturation decline in BALB/c mouse infected with influenza A virus (A/duck/Minnesota/1525/1981 (H5N1)) at 100 mg/kg/day, po twice daily for 5 days administered 1 hr after infection measured on day 11 relative to carboxymethyl cellulose. It is filed as functional. The essentials: (§1)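 Arterial oxygen saturation was measured by pulse oximeter, with the ear probe placed on the thigh and read after 30 s stabilization. Values were taken on day 11, 10 mice per group. Mice dead from infection were assigned 75%. Means were compared with CMC controls by t test.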

Assay [11] deals with Mus musculus. As to the kind of experiment: Effect on survival of BALB/c mouse infected with influenza A virus (A/duck/Minnesota/1525/1981 (H5N1)) at 300 mg/kg/day, po twice daily for 5 days administered 1 hr after infection relative to carboxymethyl cellulose. It is filed as functional, organism-based.
Assay [12] has as its system Mus musculus. In words: Lowering of arterial oxygen saturation decline in BALB/c mouse infected with influenza A virus (A/duck/Minnesota/1525/1981 (H5N1)) at 300 mg/kg/day, po qid for 5 days administered 48 hrs after infection measured on day 11 relative to carboxymethyl cellulose. It is filed as functional.
The subject of assay [13] is Mus musculus. In words: Effect on survival in BALB/c mouse infected with influenza A virus (A/duck/Minnesota/1525/1981 (H5N1)) at 600 mg/kg/day, po administered 12 hrs after infection relative to carboxymethyl cellulose. Type of assay: functional, organism-based.
The subject of assay [14] is Mus musculus. In words: Effect on survival in BALB/c mouse infected with influenza A virus (A/duck/Minnesota/1525/1981 (H5N1)) at 600 mg/kg/day, po administered 24 hrs after infection relative to carboxymethyl cellulose. It is filed as functional, organism-based.
The test system of assay [15] is Mus musculus. In words: Effect on survival in BALB/c mouse infected with influenza A virus (A/duck/Minnesota/1525/1981 (H5N1)) at 300 mg/kg/day, po administered 24 hrs after infection relative to carboxymethyl cellulose. It is filed as functional, organism-based.
Assay [16] concerns Mus musculus. In words: Lowering of arterial oxygen saturation decline in BALB/c mouse infected with influenza A virus (A/duck/Minnesota/1525/1981 (H5N1)) at 300 mg/kg/day, po qid for 5 days administered 120 hrs after infection measured on day 11 relative to carboxymethyl cellulose. It is filed as functional.
The subject of assay [17] is Mus musculus. As to the kind of experiment: Effect on survival in BALB/c mouse infected with influenza A virus (A/duck/Minnesota/1525/1981 (H5N1)) at 600 mg/kg/day, po administered 48 hrs after infection relative to carboxymethyl cellulose. Type of assay: functional, organism-based.
Assay [18] deals with Mus musculus. As to the kind of experiment: Lowering of Arterial oxygen saturation decline in BALB/c mouse infected with influenza A virus (A/duck/Minnesota/1525/1981 (H5N1)) at 300 mg/kg/day, po qid for 5 days administered 1 hr after infection measured on day 11 relative to carboxymethyl cellulose. Type of assay: functional. The method, boiled down: as §1
In assay [19] the test system is Mus musculus. In words: Effect on survival of BALB/c mouse infected with influenza A virus (A/duck/Minnesota/1525/1981 (H5N1)) at 100 mg/kg/day, po qid for 5 days administered 1 hr after infection relative to carboxymethyl cellulose. It is filed as functional, organism-based.
The subject of assay [20] is Mus musculus. As to the kind of experiment: Lowering of Arterial oxygen saturation decline in BALB/c mouse infected with influenza A virus (A/duck/Minnesota/1525/1981 (H5N1)) at 33 mg/kg/day, po qid for 5 days administered 1 hr after infection measured on day 11 relative to carboxymethyl cellulose. It is filed as functional.
The test system of assay [21] is Mus musculus. In words: Lowering of arterial oxygen saturation decline in BALB/c mouse infected with influenza A virus (A/duck/Minnesota/1525/1981 (H5N1)) at 100 mg/kg/day, po once daily for 5 days administered 1 hr after infection measured on day 11 relative to carboxymethyl cellulose. Type of assay: functional.
Assay [22] relates to Influenza A virus. As to the kind of experiment: Inhibition of influenza A virus (A/duck/Minnesota/1525/1981 (H5N1)) replication in MDCK cells by virus yield reduction assay. It is filed as functional.

`NC(=O)c1nc(F)cnc1O` [FAVIPIRAVIR]: the Activity turned out to be 217 mg with Mus musculus [1]; 75% in the assay with Mus musculus [2]; 81.7% with Mus musculus [5]; 82.7% with Mus musculus [6]; 85.3% with Mus musculus [9]; 84.2% in the assay on Mus musculus [10]. Also, the Activity amounted to 87.1% with Mus musculus [12]; 76% with Mus musculus [16]; 88.6% with Mus musculus [18]; 84.8% in the assay with Mus musculus [20]; 80.8% in the assay on Mus musculus [21]. Moreover, the outcome in the assay on Mus musculus [3], in the assay on Mus musculus [4], in the assay on Mus musculus [7], with Mus musculus [11], in the assay on Mus musculus [13] and in the assay on Mus musculus [14] was Active. Besides, the outcome in the assay on Mus musculus [15], in the assay on Mus musculus [17] and with Mus musculus [19] was Active. Further, the figures for the EC90 in the assay with Influenza A virus [8] and in the assay with Influenza A virus [22] were 7.7 µM and 2.6 µM, respectively.

What is called EC90 is the point of the concentration-response curve where the effect stands at 90%.
